Laboratory results as given in ChEMBL document CHEMBL1144989, “Synthesis and biological evaluation of resveratrol and analogues as apoptosis-inducing agents” (J Med Chem, 2003).

Assays:
[1] = tested on: HL-60; experiment: In vitro concentration required to induce apoptosis in HL60 cells; format: functional, cell-based, Homo sapiens
Outline: (§1)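 Apoptosis scored morphologically after acridine orange/ethidium bromide labeling. 2 × 10^5 cells were pelleted at 300g, resuspended in dye mix and examined under a fluorescence microscope with a 100× oil objective. Percentages were confirmed by annexin V/PI and by the PI sub-G0-G1 hypodiploid peak after 48 h culture. Compounds were diluted in medium from DMSO or PBS, DMSO ≤0.1%.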

[2] = tested on: HL-60; experiment: In vitro inhibitory concentration against proliferation of HL60 cells; format: functional, cell-based, Homo sapiens
Outline: (§2)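 Cells were cultured at 37 °C in 5% CO2. 2 × 10^5 cells in 1 mL complete medium were treated with a range of drug concentrations for 48 h. Viable cells were counted on a hemocytometer after trypan blue staining and expressed as percent of control proliferation. Compounds were diluted in medium from DMSO or PBS stocks, final DMSO ≤0.1%, protected from light.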

[3] = tested on: HL-60; experiment: (§3) In vitro concentration required to induce apoptosis in HL60R cells; format: functional, cell-based; conditions: Homo sapiens
Outline: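 HL60R cells in 5% CO2 at 37 °C, treated with a range of drug concentrations for 48 h. Cells were labelled with acridine orange/ethidium bromide and scored under fluorescence microscopy (100× oil) as live, apoptotic or necrotic. The AC50 is derived from the percentage of apoptotic cells. Annexin V/PI staining and PI sub-G0-G1 flow cytometry served as confirmation. DMSO ≤0.1%.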

[4] = tested on: HL-60; experiment: (§4) In vitro inhibitory concentration against proliferation of HL60R cells; format: functional, cell-based; conditions: Homo sapiens
Outline: (§5)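 HL60R cells, 2 × 10^5 per well in 1 mL complete medium at 37 °C with 5% CO2, treated with a range of drug concentrations for 48 h. Compounds were dissolved in DMSO or PBS, with final DMSO ≤0.1%. Viable cells were counted by trypan blue exclusion on a hemocytometer and expressed as percent of control proliferation to derive the IC50.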

[5] = tested on: HL-60; experiment: (§6) In vitro inhibitory concentration against proliferation of HL60R cells along with 5 (uM) verapamil; format: functional, cell-based; conditions: Homo sapiens
Outline: as §5, with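 “given verapamil together” for “treated”, “h.” for “h. Compounds were dissolved in DMSO or PBS, with final DMSO ≤0.1%.”, “IC50. Final DMSO ≤0.1%.” for “IC50.”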

[6] = tested on: HL-60; experiment: as §3; format: functional, cell-based; conditions: Homo sapiens; outline: as §1; remark: listed apart in the source
[7] = tested on: HL-60; experiment: as §4; format: functional, cell-based; conditions: Homo sapiens; outline: as §2; remark: listed apart in the source
[8] = tested on: HL-60; experiment: as §6; format: functional, cell-based; conditions: Homo sapiens; outline: as §2; remark: listed apart in the source
[9] = tested on: HL-60; experiment: In vitro concentration required to inhibit cell proliferation in HL60R cells; conditions: Homo sapiens

Compound | AC50 ([1]; Homo sapiens, HL-60) | IC50 ([2]; Homo sapiens, HL-60) | also measured
COc1ccc(/C=C/c2cc(O)cc(O)c2)cc1O | > 200 µM | 48 µM | –
COc1cc(/C=C\c2ccc(OC)c(O)c2)cc(OC)c1 | 0.04 µM | – | AC50 [3]: 0.03 µM; IC50 [4]: 0.025 µM; IC50 [5]: 0.02 µM
COc1cc(/C=C/c2ccc(OC)c(N)c2)cc(OC)c1 | 8 µM | 4 µM | –
COc1cc(/C=C/c2ccc(O[Si](C)(C)C(C)(C)C)cc2)cc(OC)c1 | > 200 µM | 48 µM | –
COc1cc(/C=C\c2ccc(O)c(O)c2)cc(OC)c1 | 0.1 µM | 0.05 µM | –
COc1cc(/C=C\c2ccc(O)c(OC)c2)cc(OC)c1 | 38 µM | 20 µM | –
COc1cc(/C=C/c2ccc(O)c(OC)c2)cc(OC)c1 | 40 µM | 25 µM | –
COc1cc(/C=C\c2ccc(OC)c(N)c2)cc(OC)c1 | 0.04 µM | – | AC50 [6]: 0.05 µM; IC50 [7]: 0.035 µM; IC50 [8]: 0.032 µM
COc1cc(/C=C\c2ccc(O[Si](C)(C)C(C)(C)C)cc2)cc(OC)c1 | > 200 µM | 50 µM | –
COc1ccc(/C=C/c2cc(O)cc(O)c2)cc1N | > 200 µM | 80 µM | –
COc1ccc(/C=C\c2cc(O)cc(O)c2)cc1N | 68 µM | 40 µM | –
COc1cc(/C=C/c2ccc(O)c(O)c2)cc(OC)c1 | 1 µM | 0.8 µM | –
COc1ccc(/C=C\c2cc(O)cc(O)c2)cc1O | 70 µM | 40 µM | –
COc1cc(/C=C/c2ccc(OC)c(O)c2)cc(OC)c1 | 0.9 µM | 0.7 µM | –
COc1cc(/C=C\c2ccc(O)cc2)cc(OC)c1 | 5 µM | 2 µM | –
Oc1ccc(/C=C\c2cc(O)cc(O)c2)cc1 [CIS-RESVERATROL] | > 200 µM | 42 µM | –
Nc1ccn([C@@H]2O[C@H](CO)[C@@H](O)[C@@H]2O)c(=O)n1 [CYTARABINE] | 0.15 µM | 0.08 µM | AC50 [6]: 8 µM; IC50 [9]: 0.35 µM
COc1cccc2c1C(=O)c1c(O)c3c(c(O)c1C2=O)C[C@@](O)(C(C)=O)C[C@@H]3O[C@H]1C[C@H](N)[C@H](O)[C@H](C)O1 [DAUNORUBICIN] | 0.04 µM | 0.005 µM | AC50 [6]: 10 µM; IC50 [7]: 1.5 µM; IC50 [8]: 0.04 µM
COc1cc([C@@H]2c3cc4c(cc3[C@@H](O[C@@H]3O[C@@H]5CO[C@@H](C)O[C@H]5[C@H](O)[C@H]3O)[C@H]3COC(=O)[C@H]23)OCO4)cc(OC)c1O [ETOPOSIDE] | 0.45 µM | 0.123 µM | AC50 [6]: 15 µM; IC50 [7]: 6.5 µM; IC50 [8]: 0.5 µM
O=c1[nH]cc(F)c(=O)[nH]1 [FLUOROURACIL] | 6.5 µM | 1.5 µM | –
COc1cc(/C=C/c2ccc(O)cc2)cc(OC)c1 [PTEROSTILBENE] | 70 µM | 35 µM | –
Oc1ccc(/C=C/c2cc(O)cc(O)c2)cc1 [RESVERATROL] | 50 µM | 5 µM | –
CISPLATIN | – | – | AC50 ([1]; hl-60): 1.2 µM; IC50 ([2]; hl-60): 0.6 µM
